# Assay results reported in the M2OR odorant receptor database.
# Key:
# Conditions in all cases: stereoisomer not certain
# OR1F12P (Homo sapiens) = molecular target: T1, OR1F12P (Homo sapiens) (UniProt Q8NHA8)
# T1 sequence (whole entry): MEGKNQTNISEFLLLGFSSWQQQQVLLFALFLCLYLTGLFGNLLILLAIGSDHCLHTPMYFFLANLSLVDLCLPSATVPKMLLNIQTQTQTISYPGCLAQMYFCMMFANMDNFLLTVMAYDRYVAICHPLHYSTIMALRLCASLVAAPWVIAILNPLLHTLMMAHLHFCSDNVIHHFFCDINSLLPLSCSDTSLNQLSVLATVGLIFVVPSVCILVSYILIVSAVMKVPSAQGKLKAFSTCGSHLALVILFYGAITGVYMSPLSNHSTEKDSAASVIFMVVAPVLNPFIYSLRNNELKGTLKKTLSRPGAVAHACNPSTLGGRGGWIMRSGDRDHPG
# How it was run: (§1)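 Transient luciferase assays in mammalian cell lines were common, though methods varied by source. The values come from published papers and their supplementary material, with extra details from the original authors when needed. Responsive refers to a measured signal the original authors judged statistically different from baseline, and non-responsive (inactive) to the remainder.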
# OR1F1 = system: T2, OR1F1
# T2 sequence (whole entry): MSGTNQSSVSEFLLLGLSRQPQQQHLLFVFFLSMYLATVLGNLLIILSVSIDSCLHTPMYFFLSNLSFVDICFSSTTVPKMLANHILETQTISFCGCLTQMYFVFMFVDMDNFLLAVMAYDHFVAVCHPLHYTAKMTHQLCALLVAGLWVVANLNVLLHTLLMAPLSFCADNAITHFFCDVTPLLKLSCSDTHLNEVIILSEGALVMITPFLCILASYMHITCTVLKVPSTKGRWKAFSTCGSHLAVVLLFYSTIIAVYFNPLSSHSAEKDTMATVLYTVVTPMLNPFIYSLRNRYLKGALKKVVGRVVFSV
# How it was run: as §1
# OR1G1 (Homo sapiens) = molecular target: T3, OR1G1 (Homo sapiens) (UniProt P47890)
# T3 sequence (whole entry): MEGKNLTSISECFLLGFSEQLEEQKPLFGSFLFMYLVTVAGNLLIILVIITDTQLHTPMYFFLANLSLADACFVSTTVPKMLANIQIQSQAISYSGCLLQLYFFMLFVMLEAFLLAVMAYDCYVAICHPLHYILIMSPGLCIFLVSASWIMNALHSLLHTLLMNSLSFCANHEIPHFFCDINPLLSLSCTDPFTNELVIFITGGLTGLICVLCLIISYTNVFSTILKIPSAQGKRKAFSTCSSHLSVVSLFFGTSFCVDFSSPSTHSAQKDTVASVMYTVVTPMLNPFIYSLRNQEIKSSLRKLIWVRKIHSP
# How it was run: as §1
# OR1I1 (Homo sapiens) = molecular target: T4, OR1I1 (Homo sapiens) (UniProt O60431)
# T4 sequence (whole entry): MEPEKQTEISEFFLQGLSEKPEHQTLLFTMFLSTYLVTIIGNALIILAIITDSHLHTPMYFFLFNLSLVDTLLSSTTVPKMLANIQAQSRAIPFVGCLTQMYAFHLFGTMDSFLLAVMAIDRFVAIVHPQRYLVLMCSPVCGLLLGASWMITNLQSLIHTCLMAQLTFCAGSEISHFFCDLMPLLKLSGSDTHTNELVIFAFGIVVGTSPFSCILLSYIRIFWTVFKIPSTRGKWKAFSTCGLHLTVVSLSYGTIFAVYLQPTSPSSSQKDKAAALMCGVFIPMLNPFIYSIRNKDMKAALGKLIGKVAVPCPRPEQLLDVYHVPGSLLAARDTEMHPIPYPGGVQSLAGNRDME
# How it was run: as §1
# OR1J1 (Homo sapiens) = molecular target: T5, OR1J1 (Homo sapiens) (UniProt Q8NGS3)
# T5 sequence (whole entry): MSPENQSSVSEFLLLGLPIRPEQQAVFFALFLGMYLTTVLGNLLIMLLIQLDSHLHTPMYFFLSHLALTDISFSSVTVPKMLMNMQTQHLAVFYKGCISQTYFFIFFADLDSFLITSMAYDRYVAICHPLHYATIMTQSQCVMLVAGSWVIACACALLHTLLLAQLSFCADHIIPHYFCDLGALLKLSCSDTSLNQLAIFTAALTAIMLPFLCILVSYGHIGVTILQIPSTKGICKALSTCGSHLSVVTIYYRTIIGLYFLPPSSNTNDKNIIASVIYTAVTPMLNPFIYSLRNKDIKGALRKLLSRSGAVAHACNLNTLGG
# How it was run: as §1
# OR1J2 (Homo sapiens) = molecular target: T6, OR1J2 (Homo sapiens) (UniProt Q8NGS2)
# T6 sequence (whole entry): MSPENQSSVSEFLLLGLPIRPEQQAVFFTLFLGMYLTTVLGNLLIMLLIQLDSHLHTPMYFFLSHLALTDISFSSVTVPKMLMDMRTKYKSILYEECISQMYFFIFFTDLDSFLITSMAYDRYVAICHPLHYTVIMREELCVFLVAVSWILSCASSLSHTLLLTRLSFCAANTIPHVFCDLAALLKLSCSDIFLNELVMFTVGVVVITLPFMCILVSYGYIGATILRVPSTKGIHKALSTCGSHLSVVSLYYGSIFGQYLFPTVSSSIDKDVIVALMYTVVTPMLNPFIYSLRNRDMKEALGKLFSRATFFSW
# How it was run: as §1
# OR1J4 (Homo sapiens) = molecular target: T7, OR1J4 (Homo sapiens) (UniProt Q8NGS1)
# T7 sequence (whole entry): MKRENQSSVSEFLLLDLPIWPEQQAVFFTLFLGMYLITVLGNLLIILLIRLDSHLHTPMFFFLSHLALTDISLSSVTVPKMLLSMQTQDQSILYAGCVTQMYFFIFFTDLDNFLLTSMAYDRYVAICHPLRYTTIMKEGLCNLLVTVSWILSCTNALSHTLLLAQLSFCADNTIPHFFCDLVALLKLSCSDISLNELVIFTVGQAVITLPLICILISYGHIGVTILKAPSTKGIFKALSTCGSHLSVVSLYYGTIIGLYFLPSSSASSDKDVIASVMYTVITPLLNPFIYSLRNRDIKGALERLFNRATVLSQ
# How it was run: as §1
# OR1K1 (Homo sapiens) = molecular target: T8, OR1K1 (Homo sapiens) (UniProt Q8NGR3)
# T8 sequence (whole entry): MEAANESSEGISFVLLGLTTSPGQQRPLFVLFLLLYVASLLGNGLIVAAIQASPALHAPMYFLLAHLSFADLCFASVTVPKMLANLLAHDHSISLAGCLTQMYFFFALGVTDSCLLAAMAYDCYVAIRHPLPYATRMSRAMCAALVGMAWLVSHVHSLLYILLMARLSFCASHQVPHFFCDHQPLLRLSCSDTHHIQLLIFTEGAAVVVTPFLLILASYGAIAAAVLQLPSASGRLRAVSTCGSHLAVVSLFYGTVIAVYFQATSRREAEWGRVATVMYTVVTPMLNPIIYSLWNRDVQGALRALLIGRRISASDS
# How it was run: as §1
# OR1L1 = system: T9, OR1L1
# T9 sequence (whole entry): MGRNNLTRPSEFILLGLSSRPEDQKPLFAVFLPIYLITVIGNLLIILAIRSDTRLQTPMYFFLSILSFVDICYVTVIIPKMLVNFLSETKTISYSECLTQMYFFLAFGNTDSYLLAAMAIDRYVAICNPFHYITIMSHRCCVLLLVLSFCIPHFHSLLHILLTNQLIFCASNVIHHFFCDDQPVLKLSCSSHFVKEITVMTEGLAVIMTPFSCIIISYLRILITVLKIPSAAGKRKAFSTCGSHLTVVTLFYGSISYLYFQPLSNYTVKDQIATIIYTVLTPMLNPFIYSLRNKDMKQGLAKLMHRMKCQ
# How it was run: as §1
# OR1L1 (Homo sapiens) = molecular target: T10, OR1L1 (Homo sapiens) (UniProt Q8NH94)
# T10 sequence (whole entry): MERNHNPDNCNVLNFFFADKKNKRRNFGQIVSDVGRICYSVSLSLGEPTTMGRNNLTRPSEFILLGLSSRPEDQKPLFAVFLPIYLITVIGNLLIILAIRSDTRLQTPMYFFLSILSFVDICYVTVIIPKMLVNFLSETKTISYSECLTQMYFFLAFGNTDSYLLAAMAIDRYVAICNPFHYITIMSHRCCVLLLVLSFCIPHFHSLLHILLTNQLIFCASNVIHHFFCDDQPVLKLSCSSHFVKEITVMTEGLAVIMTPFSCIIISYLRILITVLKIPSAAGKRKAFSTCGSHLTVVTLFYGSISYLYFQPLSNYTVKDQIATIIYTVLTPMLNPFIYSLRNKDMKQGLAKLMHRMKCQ
# How it was run: as §1
# 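Further: active if original authors judged signal statistically different from baseline.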
structure (smiles),measurement,setting,value
Cc1cnc(C)c(C)n1,odorant receptor agonist call,OR1F12P (Homo sapiens),inactive
same,odorant receptor agonist call,OR1F1,inactive
same,odorant receptor agonist call,OR1G1 (Homo sapiens),inactive
same,odorant receptor agonist call,OR1I1 (Homo sapiens),inactive
same,odorant receptor agonist call,OR1J1 (Homo sapiens),inactive
same,odorant receptor agonist call,OR1J2 (Homo sapiens),inactive
same,odorant receptor agonist call,OR1J4 (Homo sapiens),inactive
same,odorant receptor agonist call,OR1K1 (Homo sapiens),inactive
same,odorant receptor agonist call,OR1L1,inactive
CCCCCC(=O)C(C)C(C)=O (configuration not stated),odorant receptor agonist call,OR1F12P (Homo sapiens),inactive
same,odorant receptor agonist call,OR1G1 (Homo sapiens),inactive
same,odorant receptor agonist call,OR1I1 (Homo sapiens),inactive
same,odorant receptor agonist call,OR1J1 (Homo sapiens),inactive
same,odorant receptor agonist call,OR1J2 (Homo sapiens),inactive
same,odorant receptor agonist call,OR1J4 (Homo sapiens),inactive
same,odorant receptor agonist call,OR1K1 (Homo sapiens),inactive
same,odorant receptor agonist call,OR1L1 (Homo sapiens),inactive
CC1=NC(C)C(C)S1 (configuration not stated),odorant receptor agonist call,OR1F12P (Homo sapiens),inactive
same,odorant receptor agonist call,OR1F1,inactive
same,odorant receptor agonist call,OR1G1 (Homo sapiens),inactive
same,odorant receptor agonist call,OR1I1 (Homo sapiens),inactive
same,odorant receptor agonist call,OR1J1 (Homo sapiens),inactive
same,odorant receptor agonist call,OR1J2 (Homo sapiens),inactive
same,odorant receptor agonist call,OR1J4 (Homo sapiens),inactive
same,odorant receptor agonist call,OR1K1 (Homo sapiens),inactive
same,odorant receptor agonist call,OR1L1,inactive
CCCCCCC(C)=O,odorant receptor agonist call,OR1G1 (Homo sapiens),inactive
O=c1ccc2ccccc2o1,odorant receptor agonist call,OR1G1 (Homo sapiens),active
CCCCCC(S)C(C)CO (configuration not stated),odorant receptor agonist call,OR1F12P (Homo sapiens),inactive
same,odorant receptor agonist call,OR1G1 (Homo sapiens),inactive
same,odorant receptor agonist call,OR1I1 (Homo sapiens),inactive
same,odorant receptor agonist call,OR1J1 (Homo sapiens),inactive
same,odorant receptor agonist call,OR1J2 (Homo sapiens),inactive
same,odorant receptor agonist call,OR1J4 (Homo sapiens),inactive
same,odorant receptor agonist call,OR1K1 (Homo sapiens),inactive
same,odorant receptor agonist call,OR1L1 (Homo sapiens),inactive
C=CCOC(=O)COCCC(C)C,odorant receptor agonist call,OR1G1 (Homo sapiens),inactive
O=CN1CCCCC1,odorant receptor agonist call,OR1F1,inactive
CCOC(=O)CC1(C)OCCO1,odorant receptor agonist call,OR1G1 (Homo sapiens),inactive
CCCCCCC(C)O (configuration not stated),odorant receptor agonist call,OR1G1 (Homo sapiens),active
CCC(S)C(C)CO (configuration not stated),odorant receptor agonist call,OR1F12P (Homo sapiens),inactive
same,odorant receptor agonist call,OR1G1 (Homo sapiens),inactive
same,odorant receptor agonist call,OR1I1 (Homo sapiens),inactive
same,odorant receptor agonist call,OR1J1 (Homo sapiens),inactive
same,odorant receptor agonist call,OR1J2 (Homo sapiens),inactive
same,odorant receptor agonist call,OR1J4 (Homo sapiens),inactive
same,odorant receptor agonist call,OR1K1 (Homo sapiens),inactive
same,odorant receptor agonist call,OR1L1 (Homo sapiens),inactive
CC(C)=CCCC(C)=CCO,odorant receptor agonist call,OR1G1 (Homo sapiens),active
CCCCCC(=O)OC,odorant receptor agonist call,OR1G1 (Homo sapiens),inactive
CCC1OC(C)=C(O)C1=O (configuration not stated),odorant receptor agonist call,OR1F12P (Homo sapiens),inactive
same,odorant receptor agonist call,OR1F1,inactive
same,odorant receptor agonist call,OR1G1 (Homo sapiens),inactive
same,odorant receptor agonist call,OR1I1 (Homo sapiens),inactive
same,odorant receptor agonist call,OR1J1 (Homo sapiens),inactive
same,odorant receptor agonist call,OR1J2 (Homo sapiens),inactive
same,odorant receptor agonist call,OR1J4 (Homo sapiens),inactive
same,odorant receptor agonist call,OR1K1 (Homo sapiens),inactive
same,odorant receptor agonist call,OR1L1,inactive
CCCCCCCCCCC(C)=O,odorant receptor agonist call,OR1G1 (Homo sapiens),inactive
CCCCCCCCCCCC=O,odorant receptor agonist call,OR1G1 (Homo sapiens),inactive
CCCCCCCCC(=O)O,odorant receptor agonist call,OR1G1 (Homo sapiens),active
CCCCCCO,odorant receptor agonist call,OR1G1 (Homo sapiens),active
CCCCOC(=O)CCC,odorant receptor agonist call,OR1G1 (Homo sapiens),inactive
c1ccc2scnc2c1,odorant receptor agonist call,OR1G1 (Homo sapiens),active
CC(=O)C(C)O (configuration not stated),odorant receptor agonist call,OR1G1 (Homo sapiens),active
CCOC(=O)C(C)C,odorant receptor agonist call,OR1G1 (Homo sapiens),inactive
CCCCCC=O,odorant receptor agonist call,OR1G1 (Homo sapiens),active
CCCCCC1C(=O)CCC1CC(=O)OC (configuration not stated),odorant receptor agonist call,OR1G1 (Homo sapiens),active
CCCCCCCCCCCC(=O)O,odorant receptor agonist call,OR1G1 (Homo sapiens),inactive
CCCCCCCCO,odorant receptor agonist call,OR1G1 (Homo sapiens),active
CCCCC1CCC(=O)O1 (configuration not stated),odorant receptor agonist call,OR1G1 (Homo sapiens),inactive
CCCCCCC(=O)CC,odorant receptor agonist call,OR1G1 (Homo sapiens),active
CCC(=O)O,odorant receptor agonist call,OR1G1 (Homo sapiens),inactive
CC(C)(C)C1CCCCC1OCCCCO (configuration not stated),odorant receptor agonist call,OR1G1 (Homo sapiens),inactive
CCCCCCCCCC(=O)OCC,odorant receptor agonist call,OR1G1 (Homo sapiens),active
CCCCCC(=O)OCC,odorant receptor agonist call,OR1G1 (Homo sapiens),inactive
CCCCCCC1CCC(=O)O1 (configuration not stated),odorant receptor agonist call,OR1G1 (Homo sapiens),active
CCCCCCCCC(C)=O,odorant receptor agonist call,OR1G1 (Homo sapiens),inactive
CSC,odorant receptor agonist call,OR1G1 (Homo sapiens),inactive
CCC=C(C)C(O)CCCCC (configuration not stated),odorant receptor agonist call,OR1G1 (Homo sapiens),inactive
CCCCCCCCCCCCO,odorant receptor agonist call,OR1G1 (Homo sapiens),active
CCCCCCCC(=O)OC,odorant receptor agonist call,OR1G1 (Homo sapiens),active
CC(C)=CCCC(C)=CC#N,odorant receptor agonist call,OR1G1 (Homo sapiens),inactive
Cc1ccc(C(C)C)c(O)c1,odorant receptor agonist call,OR1G1 (Homo sapiens),active
CC=CC(=O)C1C(C)=CCCC1(C)C (configuration not stated),odorant receptor agonist call,OR1G1 (Homo sapiens),inactive
OCc1ccccc1,odorant receptor agonist call,OR1G1 (Homo sapiens),active
CC(=O)OCc1ccccc1,odorant receptor agonist call,OR1G1 (Homo sapiens),inactive
CC(=O)OCCC(C)C,odorant receptor agonist call,OR1G1 (Homo sapiens),active
CCCC(=O)OCC,odorant receptor agonist call,OR1G1 (Homo sapiens),active
COc1ccc(C)cc1,odorant receptor agonist call,OR1G1 (Homo sapiens),inactive
CC1CC(C)(c2ccccc2)CO1 (configuration not stated),odorant receptor agonist call,OR1G1 (Homo sapiens),inactive
